Source: PubChem BioAssay
Sampled rows, rich in hits. Any-hit rate of the full collection: about 5.8%.
Pf Dd2 growth: P. falciparum Dd2 growth inhibition. SYBR Green, 72 h; stronger effect = lower value. activity change, % at 10 µM. hit rate 2.3% among 94,000. AID 1159554; in the data active = activity change below about -80%; inconclusive = no clear call, values can overlap the other calls
T cruzi growth-1: T. cruzi proliferation inhibition. hit rate 5.9% among 77,000. AID 624255. inhibition, % at 8.34 µM. T. cruzi beta-gal in NIH3T3, GalScreen luminescence, 90 h;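 active = mean inhibition above about 93%, with at least 55% of replicates each passing it, limit read from the data, passing the limit was not always enough; inconclusive = only one of those two conditions holds; inactive = neither condition holds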
KDM4C inh: inhibitors of human demethylase GASC-1 KDM4C | inhibition, % at 12.5 µM | AID 720574 | hit rate 0.15% among 96,000 | GST-KDM4C 2-372, H3K9me3 peptide, LANCE TR-FRET;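 active = mean replicate inhibition above about 25%, with at least 55% of replicates also reaching it, limit read from the data, passing the limit was not always enough; inconclusive = only one of those two conditions met; inactive = neither condition met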
Target sequence (Q9H3R0 2-372 limits assumed): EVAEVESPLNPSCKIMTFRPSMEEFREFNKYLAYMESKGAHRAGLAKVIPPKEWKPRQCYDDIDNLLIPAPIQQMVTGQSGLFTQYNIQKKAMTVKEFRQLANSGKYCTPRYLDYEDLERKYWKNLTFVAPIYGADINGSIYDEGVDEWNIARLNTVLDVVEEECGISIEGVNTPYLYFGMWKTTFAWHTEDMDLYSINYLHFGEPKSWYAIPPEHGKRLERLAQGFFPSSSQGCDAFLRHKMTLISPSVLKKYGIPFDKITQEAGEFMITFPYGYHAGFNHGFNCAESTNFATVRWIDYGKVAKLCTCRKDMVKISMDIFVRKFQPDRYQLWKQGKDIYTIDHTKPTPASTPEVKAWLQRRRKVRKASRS
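Test system: N-terminal GST-fused human GASC-1 (KDM4C) fragment, residues 2-372; quantity: GASC-1 enzyme at 10 nM final in reaction; dosing: single dose; schedule: 30 min demethylation and 1 h detection at room temperature; signal: LANCE TR-FRET, excitation 340 nm, emissions 618 and 671 nm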
IDH1 R132H inh: blocks human IDH1 R132H reductase activity; diaphorase/resazurin fluorescence, 60 min; inhibition, % at 10 µM; hit rate 0.18% among 70,000; AID 624101; in the data active = inhibition above about 34%; inconclusive = no clear call, values can overlap the other calls; inactive = below about 11%;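 note: 0% = DMSO and 100% = no enzyme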
T cruzi growth-2: inhibitors of T. cruzi proliferation | T. cruzi beta-gal in NIH3T3, GalScreen luminescence, 90 h | hit rate 72% among 5,600 | shares compounds with T cruzi growth-1 | inhibition, % at 8.35 µM;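 active = mean replicate inhibition above about 95% and at least 55% of replicates individually reaching it, limit read from the data; inconclusive = only one of the two criteria is met; inactive = neither criterion is met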
T cruzi growth-3: Trypanosoma cruzi proliferation inhibition. T. cruzi beta-gal in NIH3T3, GalScreen luminescence, 90 h. shares compounds with T cruzi growth-1. AID 651740. hit rate 21% among 5,600. inhibition, % at 2.09 µM;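 active = mean inhibition above about 95%, with at least 55% of replicates also reaching it, limit read from the data; inconclusive = meets just one of the two conditions; inactive = meets neither condition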;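 note: plate controls were neutral control median for no effect and positive control median for full effect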
3T3 cytotox: NIH/3T3 (mouse) viability loss. shares compounds with T cruzi growth-1. NIH/3T3 viability, CellTiter-Glo ATP luminescence, 90 h. cytotoxicity (signal decrease), % at 8.35 µM. hit rate 14% among 5,600. AID 651742;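 active = mean signal decrease across replicates above about 35% based on untreated-well scatter, with enough replicates individually passing, limit read from the data; inconclusive = no rule stated though some were filed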;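 note: 0% = median of neutral control wells and 100% = median of positive control wells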
NIH3T3 tox 2: kills mouse NIH/3T3 fibroblasts. shares compounds with T cruzi growth-1. NIH/3T3 viability, CellTiter-Glo ATP luminescence, 90 h. inhibition, % at 24.9 µM. hit rate 56% among 5,600. AID 651744;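 active = mean loss of cell viability signal at or above a set limit, and enough replicates individually reaching it; inconclusive = meets only the mean limit or only the replicate share; inactive = meets neither condition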;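 note: 0% = median of neutral control wells and 100% = median of positive control wells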
Numbers without * were called inactive.

Screening C[C@H]1CN([C@@H](C)CO)C(=O)c2cc(C#Cc3ccccc3)cnc2O[C@@H]1CN(C)S(=O)(=O)c1ccccc1F returned Pf Dd2 growth -49, T cruzi growth-1 inconclusive, IDH1 R132H inh 0, T cruzi growth-2 108*, T cruzi growth-3 68, 3T3 cytotox 37* and NIH3T3 tox 2 36*.
For COc1ccc(S(=O)(=O)Nc2ccc3c(c2)C(=O)N([C@H](C)CO)C[C@@H](C)[C@H](CN(C)S(=O)(=O)c2ccc(F)cc2)OCCCC[C@@H](C)O3)cc1 the results were Pf Dd2 growth -69, T cruzi growth-1 105*, KDM4C inh -3, IDH1 R132H inh 3, T cruzi growth-2 105*, T cruzi growth-3 59, 3T3 cytotox 11 and NIH3T3 tox 2 13.
CO[C@H]1CN(C)C(=O)c2cc(NC(=O)c3ccc4c(c3)OCO4)ccc2OC[C@H](C)N(CC2CC2)C[C@H]1C was read as Pf Dd2 growth -22, T cruzi growth-1 16, KDM4C inh 0 and IDH1 R132H inh 0.
`O=C(C[C@H]1C[C@@H]2c3cc(NC(=O)c4ccc5c(c4)OCO5)ccc3O[C@@H]2[C@@H](CO)O1)NCc1ccc(Cl)cc1` gave Pf Dd2 growth -41, T cruzi growth-1 101*, KDM4C inh 1, IDH1 R132H inh 0, T cruzi growth-2 101*, T cruzi growth-3 56, 3T3 cytotox 21 and NIH3T3 tox 2 25.
CC(C)NC(=O)N(C)C[C@H]1Oc2cc(Br)ccc2S(=O)(=O)N([C@H](C)CO)C[C@@H]1C was read as Pf Dd2 growth 42, T cruzi growth-1 -28, KDM4C inh 1 and IDH1 R132H inh -5.
`CN1CCCCN2[C@H](CO)[C@H](c3ccc(-c4cccnc4)cc3)[C@@H]2C1` gave Pf Dd2 growth -64, T cruzi growth-1 inconclusive, KDM4C inh 0, T cruzi growth-2 76, T cruzi growth-3 33, 3T3 cytotox 2 and NIH3T3 tox 2 -13.
COc1ccc(S(=O)(=O)N2CCCCN3[C@H](CO)[C@@H](c4ccc(-c5cccnc5)cc4)[C@H]3C2)cc1 was read as Pf Dd2 growth -12, T cruzi growth-1 113*, KDM4C inh 0, T cruzi growth-2 78, T cruzi growth-3 23, 3T3 cytotox 19 and NIH3T3 tox 2 12.
COc1ccc(C#Cc2ccc([C@@H]3[C@H]4CN(C(=O)c5ccncc5)CCCCN4[C@H]3CO)cc2)cc1 was read as Pf Dd2 growth -27, T cruzi growth-1 89 and KDM4C inh -1.
COc1cccc(-c2ccc([C@H]3[C@@H](CO)N4CCCCN(C(=O)c5ccc6c(c5)OCO6)C[C@@H]34)cc2)c1 was read as Pf Dd2 growth 25, T cruzi growth-1 95 and KDM4C inh -1.
O=C(C[C@H]1C=C[C@H](NC(=O)c2ccc(F)cc2)[C@H](CO)O1)NCCc1ccncc1 was read as Pf Dd2 growth 5, T cruzi growth-1 12, KDM4C inh 1 and IDH1 R132H inh 1.
`C[C@@H]1CN([C@@H](C)CO)S(=O)(=O)c2ccc(C#CC3CC3)cc2O[C@@H]1CN(C)C(=O)C1CCCCC1` gave Pf Dd2 growth -16, T cruzi growth-1 100*, KDM4C inh -1, T cruzi growth-2 105*, T cruzi growth-3 88, 3T3 cytotox 14 and NIH3T3 tox 2 20.
Screening C[C@H](CO)N1C[C@H](C)[C@H](CN(C)S(C)(=O)=O)Oc2cc(C#Cc3ccc(F)cc3)ccc2S1(=O)=O returned Pf Dd2 growth -26, T cruzi growth-1 115*, KDM4C inh 8, IDH1 R132H inh -3, T cruzi growth-2 103*, T cruzi growth-3 71, 3T3 cytotox 12 and NIH3T3 tox 2 51*.
O=C(C[C@@H]1CC[C@H]2[C@@H](COC[C@H](O)CN2C(=O)Nc2ccc(Cl)c(Cl)c2)O1)NCc1ccc(Cl)cc1 was read as Pf Dd2 growth -1, T cruzi growth-1 84 and KDM4C inh -2.
`COc1ccc2c3c(n(C)c2c1)[C@H](CO)N(Cc1ccc2c(c1)OCO2)CC31CCN(C(=O)C2CC2)CC1` gave Pf Dd2 growth -60.
`CO[C@H]1CN(C)C(=O)c2cc(NC(=O)NC3CCCCC3)ccc2OC[C@H](C)N(CC2CCOCC2)C[C@@H]1C` gave Pf Dd2 growth -34, KDM4C inh 2 and IDH1 R132H inh 0.
C[C@H]1CCCCO[C@@H](CN(C)S(=O)(=O)c2ccc(F)cc2)[C@@H](C)CN([C@@H](C)CO)C(=O)c2cc(NC(=O)NC3CCCCC3)ccc2O1 was read as Pf Dd2 growth -60, T cruzi growth-1 69, KDM4C inh -1 and IDH1 R132H inh -10.
For COc1ccc(S(=O)(=O)Nc2ccc3c(c2)C(=O)N([C@H](C)CO)C[C@@H](C)[C@@H](CN(C)S(=O)(=O)c2ccc(OC)cc2)OCCCC[C@H](C)O3)cc1 the results were Pf Dd2 growth -61, T cruzi growth-1 52, KDM4C inh 0 and IDH1 R132H inh 1.
Screening CNC(=O)C[C@@H]1CC[C@H]2[C@@H](COc3ccc(NC(=O)c4ccc5c(c4)OCO5)cc3C(=O)N2C)O1 returned Pf Dd2 growth -31, T cruzi growth-1 111*, KDM4C inh -2, T cruzi growth-2 -3, T cruzi growth-3 -15, 3T3 cytotox -3 and NIH3T3 tox 2 -1.
C[C@H]1CN([C@@H](C)CO)S(=O)(=O)c2ccc(C#Cc3ccc(F)cc3)cc2O[C@@H]1CN(C)S(C)(=O)=O was read as Pf Dd2 growth -10, T cruzi growth-1 122*, KDM4C inh -2, IDH1 R132H inh -2, T cruzi growth-2 102*, T cruzi growth-3 65, 3T3 cytotox inconclusive and NIH3T3 tox 2 87*.
Cc1ccc(S(=O)(=O)N(C)C[C@H]2OCCCC[C@@H](C)Oc3ccc(NC(=O)C4CCCCC4)cc3C(=O)N([C@@H](C)CO)C[C@@H]2C)cc1 was read as Pf Dd2 growth -76, T cruzi growth-1 41 and KDM4C inh 0.
Screening O=C(c1cccc(F)c1)N1CC[C@@H]2[C@@H](CO)Nc3ccc(-c4ccccc4F)cc3[C@@H]21 returned Pf Dd2 growth 7, T cruzi growth-1 40 and KDM4C inh 0.
O=C(Nc1cccc(F)c1)N1CCCCN2[C@@H](CO)[C@H](c3ccc(C#Cc4cccnc4)cc3)[C@@H]2C1 was read as Pf Dd2 growth -76, T cruzi growth-1 103*, KDM4C inh -1, T cruzi growth-2 103*, T cruzi growth-3 79, 3T3 cytotox 26 and NIH3T3 tox 2 101*.
